Data taken from ChEMBL document CHEMBL1177717, “Mercaptophosphonate compounds as broad-spectrum inhibitors of the metallo-beta-lactamases” (J Med Chem, 2010).

Experiments:
[1] = Inhibition of VIM4 in absence of Zn+ chelator
Outline: (§1)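 Purified VIM-4 (0.2–0.8 nM) in 10 mM HEPES pH 7.2 with 20 μg/mL BSA, run without added Zn2+ (Zn2+ below 0.4 μM) or with 50 μM ZnCl2 final. Enzyme was preincubated with 100 μM inhibitor for 30 min at 37 C. Nitrocefin hydrolysis followed at 482 nm. Ki determined; SD below 10%.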

[2] = Inhibition of VIM4 in presence of Zn+ chelator; outline: as §1
Beta-lactamase L1 [3] = molecular target: T1, Beta-lactamase L1 (Stenotrophomonas maltophilia, UniProt P52700); test: Inhibition of Stenotrophomonas maltophilia beta lactamase L1 in absence of Zn+ chelator
T1 sequence (P52700 whole entry): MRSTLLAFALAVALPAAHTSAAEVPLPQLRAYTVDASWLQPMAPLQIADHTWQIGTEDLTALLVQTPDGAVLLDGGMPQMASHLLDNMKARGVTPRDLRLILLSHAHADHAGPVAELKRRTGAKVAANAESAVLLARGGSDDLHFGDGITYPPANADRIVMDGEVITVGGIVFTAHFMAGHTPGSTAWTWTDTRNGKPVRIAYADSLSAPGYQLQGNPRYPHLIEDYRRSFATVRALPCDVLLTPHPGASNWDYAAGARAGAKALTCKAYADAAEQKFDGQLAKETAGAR
Outline: (§2)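 Purified L1 (0.2–0.8 nM) in 20 mM HEPES pH 7.0 with 20 μg/mL BSA, run without added Zn2+ (Zn2+ below 0.4 μM) or with 50 μM ZnCl2 final. Enzyme was preincubated with 100 μM inhibitor for 30 min at 37 C. Imipenem hydrolysis followed at 300 nm. Ki determined; SD below 10%.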

[4] = molecular target: Metallo-beta-lactamase type 2 (Aeromonas hydrophila, UniProt P26918); test: Inhibition of Aeromonas hydrophila cphA
Chain of Metallo-beta-lactamase type 2 (P26918 whole entry): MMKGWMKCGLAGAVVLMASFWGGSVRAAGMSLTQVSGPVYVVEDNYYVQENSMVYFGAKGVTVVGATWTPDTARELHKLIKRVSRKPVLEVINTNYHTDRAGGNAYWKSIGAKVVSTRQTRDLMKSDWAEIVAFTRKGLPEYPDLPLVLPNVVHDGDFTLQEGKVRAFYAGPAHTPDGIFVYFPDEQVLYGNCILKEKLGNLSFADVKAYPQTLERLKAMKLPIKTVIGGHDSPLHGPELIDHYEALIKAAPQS
Outline: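 Purified CphA (0.2–0.8 nM) in 15 mM cacodylate pH 6.5 with 20 μg/mL BSA and no added Zn2+ (Zn2+ below 0.4 μM). Enzyme was preincubated with 100 μM inhibitor for 30 min at 37 C. Imipenem was then added and its hydrolysis followed by absorbance at 300 nm. Competitive Ki determined; SD below 10%.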

Beta-lactamase L1 [5] = molecular target: T1, Beta-lactamase L1; test: Inhibition of Stenotrophomonas maltophilia beta lactamase L1 in presence of Zn+ chelator; outline: as §2
[6] = molecular target: Intestinal-type alkaline phosphatase (Bos taurus, UniProt P19111); test: Inhibition of bovine intestinal alkaline phosphatase
Chain of Intestinal-type alkaline phosphatase (P19111 whole entry): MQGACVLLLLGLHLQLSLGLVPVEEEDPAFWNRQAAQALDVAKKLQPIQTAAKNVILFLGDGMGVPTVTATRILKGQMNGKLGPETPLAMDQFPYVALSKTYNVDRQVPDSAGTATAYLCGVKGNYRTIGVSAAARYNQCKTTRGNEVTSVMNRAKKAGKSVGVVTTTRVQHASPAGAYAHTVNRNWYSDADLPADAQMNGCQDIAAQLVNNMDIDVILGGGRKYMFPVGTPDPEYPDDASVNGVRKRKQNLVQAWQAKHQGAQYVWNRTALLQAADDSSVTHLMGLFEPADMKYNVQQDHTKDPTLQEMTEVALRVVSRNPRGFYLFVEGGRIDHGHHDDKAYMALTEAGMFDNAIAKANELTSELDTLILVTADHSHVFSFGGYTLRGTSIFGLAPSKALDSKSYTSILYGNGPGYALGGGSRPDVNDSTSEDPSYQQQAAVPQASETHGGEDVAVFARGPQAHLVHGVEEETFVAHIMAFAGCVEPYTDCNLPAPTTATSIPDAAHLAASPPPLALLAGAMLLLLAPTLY

[7] = Inhibition of Escherichia coli alkaline phosphatase

Row | Structure (SMILES) | Ki [1] | Ki [2] | Ki (Beta-lactamase L1 [3]) | Ki [4] | Ki (Beta-lactamase L1 [5]) | Ki [6] | IC50 [7]
1 | CC(C)OP(=O)(OC(C)C)c1ccccc1CS | 3 µM | 12 µM | 3 µM | 2 µM | 14 µM |  | 
2 | O=P(O)(O)C(S)c1ccc(F)cc1 (configuration not stated) | 16 µM | 11 µM | > 20 µM | 1 µM | 18 µM |  | 
3 | O=P(O)(O)C(S)c1ccccc1 (configuration not stated) | 2.5 µM | 3 µM | > 100 µM | 11 µM | 32 µM |  | 
4 | O=P(O)(O)c1ccccc1S | 2 µM | 4 µM | 9 µM | 7 µM | 12 µM | 0.21 µM | < 10 µM
5 | O=P(O)(O)C(S)c1ccc(Cl)cc1Cl (configuration not stated) | 1 µM | 4 µM | 0.4 µM | 5 µM | 0.4 µM |  | 
6 | CC(C)OP(=O)(OC(C)C)C(S)c1ccccc1 (configuration not stated) [DIISOPROPYL MERCAPTO(PHENYL)METHYLPHOSPHONATE] | 3 µM | 8 µM | 20 µM | 0.25 µM | 16 µM |  | 
7 | CCC(S)P(=O)(O)O (configuration not stated) | 11 µM | 6 µM | > 80 µM | 15 µM | > 40 µM |  | 
8 | O=P(O)(O)C(S)c1ccc(Cl)cc1 (configuration not stated) | 6.7 µM | 10 µM | 3.8 µM | 24 µM | 0.7 µM |  | 
9 | COc1ccccc1C(S)P(=O)(O)O (configuration not stated) | 2 µM | 4 µM | 9 µM | 15 µM | 4 µM |  | 
10 | O=P(O)(O)c1cc(F)ccc1S | 2.5 µM | 13 µM | 40 µM | > 40 µM | 4 µM |  | 
11 | CC(C)OP(=O)(OC(C)C)c1ccccc1S | > 250 µM | > 250 µM | > 250 µM | > 250 µM | > 250 µM |  | 
12 | O=P(O)(O)C(S)c1ccc(Br)cc1 (configuration not stated) | 5.5 µM | 13.5 µM | 8.4 µM | 13 µM | 1.7 µM |  | 
13 | CCC(S)P(=O)(OC(C)C)OC(C)C (configuration not stated) | > 20 µM | > 20 µM | > 40 µM | 2 µM | > 40 µM |  | 
14 | O=P(O)(O)c1ccccc1CS | 1 µM | > 400 µM | 2 µM | 0.5 µM | > 50 µM |  | 
